Results of several laboratories.
Protocols differ between the studies behind these lines.
Medium: plasma

Compound	method	species	route	dose	notes	measurement	value
CCc1cc(C(=O)NC)c2nccc(N3CCc4c(cc(Cn5ccnc5)cc4-c4cn(C)nc4C(F)(F)F)C3=O)c2c1	–	male Sprague-Dawley rat	oral	100 mg/kg	–	MRT(0-inf)	10.6 h
CCOC(=O)[C@@]12C[C@@H]1[C@@H](n1ccc3c(NC)nc(C#Cc4ccc(Cl)s4)nc31)[C@H](O)[C@@H]2O	–	male Sprague-Dawley rat	oral	3 mg/kg	–	MRT(0-t)	2.44 h
CCc1nc(C(N)=O)c(Nc2ccc(N3CCC(N4CCN(C)CC4)CC3)c(OC)c2)nc1NC1CCOCC1	–	male Sprague-Dawley rat	oral	10 mg/kg	–	MRT(0-t)	19.5 h
CCc1cc(OC)c2nccc(N3CCc4c(cc(Cn5ccnc5)cc4-c4cn(C)nc4C(F)(F)F)C3=O)c2c1	–	male Sprague-Dawley rat	intravenous	3 mg/kg	–	MRT(0-inf)	1 h
CNCc1cc(-c2ccccc2F)n(S(=O)(=O)c2cccnc2)c1	–	Sprague-Dawley rat	oral	10 mg/kg	–	MRT(0-inf)	2.47 h
O=C(Nc1cc(F)c(F)c(F)c1)c1ccc(F)c(S(=O)(=O)NCc2cccc(B(O)O)c2)c1	–	male Sprague-Dawley rat	intravenous	2 mg/kg	–	MRT(0-t)	0.73 h
Oc1c(Br)cc(Cl)c2cccnc12	–	Sprague-Dawley rat	intravenous	2 mg/kg	–	MRT	12.5 h
O=C(c1cc(Cc2n[nH]c(=O)c3ccccc23)ccc1F)N1CCN(C(=O)C2CC2)CC1	–	female Sprague-Dawley rat	intravenous	–	–	MRT	1.52 h
O=C(O)/C=C/c1ccc(O)c(O)c1	HPLC	Wistar rat	oral	–	–	MRT	0.69 h
C#Cc1cccc(Nc2ncnc3cc(OCCOC)c(OCCOC)cc23)c1	–	male Sprague-Dawley rat	oral	12 mg/kg	single dose	MRT(0-t)	5.07 h
COc1nc(-c2cc(C)c(N[C@@H](C)c3cc(F)cc(F)c3)nn2)ccc1-n1cnc(C)c1	–	male Sprague-Dawley rat	intravenous	1 mg/kg	single dose	MRT(0-t)	3.28 h
N#Cc1ccc(Nc2nc(N)cc(Oc3c(F)cc(-c4ccc(C#N)cc4)cc3F)n2)cc1	–	Sprague-Dawley rat	intravenous	1 mg/kg	–	MRT(0-inf)	1.56 h
